{"source": "ChEMBL document CHEMBL4354843", "about": "“Structure-Based Design of a Potent and Selective Covalent Inhibitor for SRC Kinase That Targets a P-Loop Cysteine” (J Med Chem, 2020)", "key": {"[1]": {"biological_target": "Calcium/calmodulin-dependent protein kinase type II subunit gamma (Homo sapiens) (UniProt Q13555)", "experiment": "Binding affinity to wild-type human partial length CAMK2G (R9 to A303 residues) expressed in bacterial expression system assessed as residual binding level at 1 uM by Kinomescan method relative to control"}, "[2]": {"biological_target": "Cyclin-dependent kinase 7 (Homo sapiens) (UniProt P50613)", "sequence (P50613 whole entry, the tested form may be a part)": "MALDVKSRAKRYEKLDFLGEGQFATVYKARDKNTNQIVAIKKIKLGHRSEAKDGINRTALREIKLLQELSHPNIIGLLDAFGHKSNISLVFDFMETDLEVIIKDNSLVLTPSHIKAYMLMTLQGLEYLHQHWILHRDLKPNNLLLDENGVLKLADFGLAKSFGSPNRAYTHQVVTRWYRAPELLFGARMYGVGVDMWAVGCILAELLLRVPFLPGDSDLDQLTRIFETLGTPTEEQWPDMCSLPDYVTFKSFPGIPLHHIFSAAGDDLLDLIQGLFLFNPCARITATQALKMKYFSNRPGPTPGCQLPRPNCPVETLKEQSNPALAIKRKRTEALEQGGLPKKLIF", "experiment": "Binding affinity to wild-type human full length CDK7 (M1 to L344 residues) expressed in mammalian expression system assessed as residual binding level at 1 uM by Kinomescan method relative to control", "how_it_was_run": "(§1)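 Active-site-directed KinomeScan competition binding panel covering 468 kinases, compound tested at 1 μM. Each readout is the kinase signal remaining with compound, expressed as a percentage of the DMSO control. […]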"}, "[3]": {"biological_target": "Cyclin-dependent kinase 9 (Homo sapiens) (UniProt P50750)", "sequence (P50750 whole entry, the tested form may be a part)": "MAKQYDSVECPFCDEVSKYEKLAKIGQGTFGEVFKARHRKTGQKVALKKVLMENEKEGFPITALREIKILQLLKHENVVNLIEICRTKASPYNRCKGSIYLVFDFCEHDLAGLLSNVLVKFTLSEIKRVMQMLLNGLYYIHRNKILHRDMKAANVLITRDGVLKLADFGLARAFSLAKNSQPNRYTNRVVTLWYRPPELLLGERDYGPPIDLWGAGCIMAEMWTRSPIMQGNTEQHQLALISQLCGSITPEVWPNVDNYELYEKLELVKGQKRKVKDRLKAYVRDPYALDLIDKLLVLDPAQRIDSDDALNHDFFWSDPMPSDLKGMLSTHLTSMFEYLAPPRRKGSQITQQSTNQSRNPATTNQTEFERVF", "experiment": "Binding affinity to wild-type human full length CDK9 (M1 to F372 residues) expressed in bacterial expression system assessed as residual binding level at 1 uM by Kinomescan method relative to control", "how_it_was_run": "as §1"}, "[4]": {"biological_target": "Cyclin-dependent kinase-like 1 (Homo sapiens) (UniProt Q00532)", "sequence (Q00532 whole entry, the tested form may be a part)": "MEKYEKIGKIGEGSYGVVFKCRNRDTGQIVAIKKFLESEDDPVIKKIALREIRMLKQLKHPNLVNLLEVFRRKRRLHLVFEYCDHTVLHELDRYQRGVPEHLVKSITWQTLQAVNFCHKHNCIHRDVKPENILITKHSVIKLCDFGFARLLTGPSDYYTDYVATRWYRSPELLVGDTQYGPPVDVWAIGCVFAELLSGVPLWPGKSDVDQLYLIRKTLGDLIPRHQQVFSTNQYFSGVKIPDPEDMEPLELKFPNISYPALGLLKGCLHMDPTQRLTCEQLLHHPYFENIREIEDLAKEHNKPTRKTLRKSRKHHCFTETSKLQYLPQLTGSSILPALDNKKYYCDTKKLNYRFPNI", "experiment": "Binding affinity to wild-type human full length CDKL1 (M1 to I358 residues) expressed in mammalian expression system assessed as residual binding level at 1 uM by Kinomescan method relative to control", "how_it_was_run": "(§2)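 KinomeScan, an active site-directed competition binding panel of 468 kinases. The test compound was at 1 μM. The readout is remaining kinase binding as a percentage of the DMSO control. Scores above 35% were treated as weak binding and not listed.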"}, "[5]": {"biological_target": "Death-associated protein kinase 2 (Homo sapiens) (UniProt Q9UIK4)", "sequence (Q9UIK4 whole entry, looked up, the tested form may be a part)": "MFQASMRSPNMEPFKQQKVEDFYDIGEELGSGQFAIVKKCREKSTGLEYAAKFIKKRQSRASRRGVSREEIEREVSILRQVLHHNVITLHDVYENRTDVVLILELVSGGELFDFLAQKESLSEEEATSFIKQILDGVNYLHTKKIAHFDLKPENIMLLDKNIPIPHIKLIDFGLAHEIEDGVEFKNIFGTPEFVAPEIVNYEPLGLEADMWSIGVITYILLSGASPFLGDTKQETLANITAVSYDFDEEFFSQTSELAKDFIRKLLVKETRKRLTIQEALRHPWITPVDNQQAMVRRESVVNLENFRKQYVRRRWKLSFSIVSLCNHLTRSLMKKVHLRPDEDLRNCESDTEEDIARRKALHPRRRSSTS", "experiment": "Binding affinity to wild-type human full length DAPK2 (M1 to S370 residues) expressed in bacterial expression system assessed as residual binding level at 1 uM by Kinomescan method relative to control", "how_it_was_run": "as §1"}, "[6]": {"biological_target": "Ephrin type-A receptor 2 (Homo sapiens) (UniProt P29317)", "experiment": "Binding affinity to wild-type human partial length EPHA2 (T593 to V891 residues) expressed in bacterial expression system assessed as residual binding level at 1 uM by Kinomescan method relative to control"}, "[7]": {"biological_target": "Mitogen-activated protein kinase 1 (Homo sapiens) (UniProt P28482)", "experiment": "Binding affinity to wild-type human full length ERK2 (M1 to S360 residues) expressed in bacterial expression system assessed as residual binding level at 1 uM by Kinomescan method relative to control", "how_it_was_run": "as §1"}, "[8]": {"biological_target": "Glycogen synthase kinase-3 beta (Homo sapiens) (UniProt P49841)", "sequence (P49841 whole entry, looked up, the tested form may be a part)": "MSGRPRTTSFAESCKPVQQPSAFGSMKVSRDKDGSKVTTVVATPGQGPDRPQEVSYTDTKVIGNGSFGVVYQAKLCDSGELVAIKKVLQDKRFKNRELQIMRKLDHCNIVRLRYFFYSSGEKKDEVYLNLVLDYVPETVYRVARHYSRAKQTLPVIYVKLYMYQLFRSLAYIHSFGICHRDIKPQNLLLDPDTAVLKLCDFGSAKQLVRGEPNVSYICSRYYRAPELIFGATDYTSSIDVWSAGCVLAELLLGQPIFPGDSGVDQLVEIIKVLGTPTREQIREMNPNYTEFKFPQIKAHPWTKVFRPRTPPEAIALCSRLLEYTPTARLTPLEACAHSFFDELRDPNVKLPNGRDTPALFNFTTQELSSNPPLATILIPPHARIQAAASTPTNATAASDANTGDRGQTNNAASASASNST", "experiment": "Binding affinity to wild-type human full length GSK3B (M1 to T433 residues) expressed in mammalian expression system assessed as residual binding level at 1 uM by Kinomescan method relative to control", "how_it_was_run": "as §2"}, "[9]": {"system": "Leucine-rich repeat serine/threonine-protein kinase 2 (Homo sapiens), Q5S007 [G2019S]", "experiment": "Binding affinity to human partial length LRRK2 G2019S mutant (H970 to E2527 residues) expressed in mammalian expression system assessed as residual binding level at 1 uM by Kinomescan method relative to control", "how_it_was_run": "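KinomeScan active site-directed competition binding panel (468 kinases), compound tested at 1 μM. Result expressed as remaining kinase signal versus DMSO control (percent of control).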"}, "[10]": {"biological_target": "Leukocyte tyrosine kinase receptor (Homo sapiens) (UniProt P29376)", "experiment": "Binding affinity to wild-type human partial length LTK (P422 to S744 residues) expressed in bacterial expression system assessed as residual binding level at 1 uM by Kinomescan method relative to control"}, "[11]": {"biological_target": "MAP kinase-activated protein kinase 2 (Homo sapiens) (UniProt P49137)", "sequence (P49137 whole entry, looked up, the tested form may be a part)": "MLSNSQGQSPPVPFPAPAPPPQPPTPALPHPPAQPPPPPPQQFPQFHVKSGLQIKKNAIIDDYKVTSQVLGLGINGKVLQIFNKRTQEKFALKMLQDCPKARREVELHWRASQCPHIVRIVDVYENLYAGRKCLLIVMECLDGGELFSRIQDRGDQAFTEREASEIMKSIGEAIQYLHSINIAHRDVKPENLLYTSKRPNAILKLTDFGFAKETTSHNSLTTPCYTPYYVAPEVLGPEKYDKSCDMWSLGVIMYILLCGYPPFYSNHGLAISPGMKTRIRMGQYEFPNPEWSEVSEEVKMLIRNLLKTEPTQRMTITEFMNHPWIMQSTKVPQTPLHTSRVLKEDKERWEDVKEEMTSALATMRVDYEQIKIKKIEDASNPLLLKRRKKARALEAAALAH", "experiment": "Binding affinity to wild-type human partial length MAPKAPK2 (V48 to D345 residues) expressed in bacterial expression system assessed as residual binding level at 1 uM by Kinomescan method relative to control"}, "[12]": {"biological_target": "Cyclin-dependent kinase 16 (Homo sapiens) (UniProt Q00536)", "sequence (Q00536 whole entry, the tested form may be a part)": "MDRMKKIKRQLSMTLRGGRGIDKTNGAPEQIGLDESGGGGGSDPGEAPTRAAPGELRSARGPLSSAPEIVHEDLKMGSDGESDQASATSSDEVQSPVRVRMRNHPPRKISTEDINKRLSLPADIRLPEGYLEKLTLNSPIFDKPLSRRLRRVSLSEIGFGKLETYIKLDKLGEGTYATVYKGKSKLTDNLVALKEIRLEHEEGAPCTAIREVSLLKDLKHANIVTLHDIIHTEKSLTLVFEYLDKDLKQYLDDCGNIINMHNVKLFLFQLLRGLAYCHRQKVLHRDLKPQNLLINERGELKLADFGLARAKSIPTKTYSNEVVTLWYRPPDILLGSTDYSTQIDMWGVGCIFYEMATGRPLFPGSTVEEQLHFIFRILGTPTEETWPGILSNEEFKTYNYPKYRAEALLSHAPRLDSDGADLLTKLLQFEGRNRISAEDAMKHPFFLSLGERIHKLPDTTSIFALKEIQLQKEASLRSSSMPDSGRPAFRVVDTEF", "experiment": "Binding affinity to wild-type human partial length PCTK1 (G160 to A474 residues) expressed in mammalian expression system assessed as residual binding level at 1 uM by Kinomescan method relative to control"}, "[13]": {"biological_target": "Platelet-derived growth factor receptor beta (Homo sapiens) (UniProt P09619)", "experiment": "Binding affinity to wild-type human partial length PDGFRB (V582 to Y1009 residues) expressed in bacterial expression system assessed as residual binding level at 1 uM by Kinomescan method relative to control", "how_it_was_run": "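Active-site-directed competition binding panel of 468 kinases (KinomeScan), compound at 1 μM. The read-out is kinase remaining bound, given as a percentage of the DMSO control. […]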"}, "[14]": {"biological_target": "Phosphorylase b kinase gamma catalytic chain, skeletal muscle/heart isoform (Homo sapiens) (UniProt Q16816)", "experiment": "Binding affinity to wild-type human full length PHKG1 (M1 to Y387 residues) expressed in bacterial expression system assessed as residual binding level at 1 uM by Kinomescan method relative to control", "how_it_was_run": "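Active-site-directed competition binding panel (KinomeScan) covering 468 kinases. Test agent was screened at 1 μM. The read-out is the remaining kinase signal expressed relative to a DMSO control. Scores above 35%, taken as weak binding, were not reported.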"}, "[15]": {"biological_target": "Phosphatidylinositol 4,5-bisphosphate 3-kinase catalytic subunit delta isoform (Homo sapiens) (UniProt O00329)", "experiment": "Binding affinity to wild-type human partial length PIK3CD (R108 to Q1044 residues) expressed in mammalian expression system assessed as residual binding level at 1 uM by Kinomescan method relative to control"}, "[16]": {"biological_target": "Serine/threonine-protein kinase pim-2 (Homo sapiens) (UniProt Q9P1W9)", "sequence (Q9P1W9 whole entry, looked up, the tested form may be a part)": "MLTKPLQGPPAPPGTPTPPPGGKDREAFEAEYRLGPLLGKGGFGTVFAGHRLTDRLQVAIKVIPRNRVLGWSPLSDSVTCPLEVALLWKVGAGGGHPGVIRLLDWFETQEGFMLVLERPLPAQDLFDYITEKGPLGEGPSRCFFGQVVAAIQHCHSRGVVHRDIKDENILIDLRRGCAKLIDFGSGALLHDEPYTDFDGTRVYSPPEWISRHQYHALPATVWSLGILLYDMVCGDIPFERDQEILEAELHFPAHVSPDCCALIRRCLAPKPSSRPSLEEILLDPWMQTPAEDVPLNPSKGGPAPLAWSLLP", "experiment": "Binding affinity to wild-type human partial length PIM2 (M1 to E291 residues) expressed in bacterial expression system assessed as residual binding level at 1 uM by Kinomescan method relative to control"}, "[17]": {"biological_target": "Receptor-interacting serine/threonine-protein kinase 4 (Homo sapiens) (UniProt P57078)", "experiment": "Binding affinity to wild-type human partial length RIPK4 (M1 to V303 residues) expressed in mammalian expression system assessed as residual binding level at 1 uM by Kinomescan method relative to control"}, "[18]": {"biological_target": "Rho-associated protein kinase 1 (Homo sapiens) (UniProt Q13464)", "experiment": "Binding affinity to wild-type human partial length ROCK1 (M1 to R415 residues) expressed in mammalian expression system assessed as residual binding level at 1 uM by Kinomescan method relative to control"}, "[19]": {"biological_target": "Serine/threonine-protein kinase WNK2 (Homo sapiens) (UniProt Q9Y3S1)", "experiment": "Binding affinity to wild-type human partial length WNK2 (V47 to D482 residues) expressed in mammalian expression system assessed as residual binding level at 1 uM by Kinomescan method relative to control", "how_it_was_run": "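Active site-directed competition binding panel (KinomeScan, 468 kinases). Test compound at 1 μM. Read-out is kinase binding remaining versus DMSO control, expressed as percent of control. Scores above 35% are treated as weak binding.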"}, "[20]": {"biological_target": "Serine/threonine-protein kinase WNK3 (Homo sapiens) (UniProt Q9BYP7)", "sequence (Q9BYP7 whole entry, the tested form may be a part)": "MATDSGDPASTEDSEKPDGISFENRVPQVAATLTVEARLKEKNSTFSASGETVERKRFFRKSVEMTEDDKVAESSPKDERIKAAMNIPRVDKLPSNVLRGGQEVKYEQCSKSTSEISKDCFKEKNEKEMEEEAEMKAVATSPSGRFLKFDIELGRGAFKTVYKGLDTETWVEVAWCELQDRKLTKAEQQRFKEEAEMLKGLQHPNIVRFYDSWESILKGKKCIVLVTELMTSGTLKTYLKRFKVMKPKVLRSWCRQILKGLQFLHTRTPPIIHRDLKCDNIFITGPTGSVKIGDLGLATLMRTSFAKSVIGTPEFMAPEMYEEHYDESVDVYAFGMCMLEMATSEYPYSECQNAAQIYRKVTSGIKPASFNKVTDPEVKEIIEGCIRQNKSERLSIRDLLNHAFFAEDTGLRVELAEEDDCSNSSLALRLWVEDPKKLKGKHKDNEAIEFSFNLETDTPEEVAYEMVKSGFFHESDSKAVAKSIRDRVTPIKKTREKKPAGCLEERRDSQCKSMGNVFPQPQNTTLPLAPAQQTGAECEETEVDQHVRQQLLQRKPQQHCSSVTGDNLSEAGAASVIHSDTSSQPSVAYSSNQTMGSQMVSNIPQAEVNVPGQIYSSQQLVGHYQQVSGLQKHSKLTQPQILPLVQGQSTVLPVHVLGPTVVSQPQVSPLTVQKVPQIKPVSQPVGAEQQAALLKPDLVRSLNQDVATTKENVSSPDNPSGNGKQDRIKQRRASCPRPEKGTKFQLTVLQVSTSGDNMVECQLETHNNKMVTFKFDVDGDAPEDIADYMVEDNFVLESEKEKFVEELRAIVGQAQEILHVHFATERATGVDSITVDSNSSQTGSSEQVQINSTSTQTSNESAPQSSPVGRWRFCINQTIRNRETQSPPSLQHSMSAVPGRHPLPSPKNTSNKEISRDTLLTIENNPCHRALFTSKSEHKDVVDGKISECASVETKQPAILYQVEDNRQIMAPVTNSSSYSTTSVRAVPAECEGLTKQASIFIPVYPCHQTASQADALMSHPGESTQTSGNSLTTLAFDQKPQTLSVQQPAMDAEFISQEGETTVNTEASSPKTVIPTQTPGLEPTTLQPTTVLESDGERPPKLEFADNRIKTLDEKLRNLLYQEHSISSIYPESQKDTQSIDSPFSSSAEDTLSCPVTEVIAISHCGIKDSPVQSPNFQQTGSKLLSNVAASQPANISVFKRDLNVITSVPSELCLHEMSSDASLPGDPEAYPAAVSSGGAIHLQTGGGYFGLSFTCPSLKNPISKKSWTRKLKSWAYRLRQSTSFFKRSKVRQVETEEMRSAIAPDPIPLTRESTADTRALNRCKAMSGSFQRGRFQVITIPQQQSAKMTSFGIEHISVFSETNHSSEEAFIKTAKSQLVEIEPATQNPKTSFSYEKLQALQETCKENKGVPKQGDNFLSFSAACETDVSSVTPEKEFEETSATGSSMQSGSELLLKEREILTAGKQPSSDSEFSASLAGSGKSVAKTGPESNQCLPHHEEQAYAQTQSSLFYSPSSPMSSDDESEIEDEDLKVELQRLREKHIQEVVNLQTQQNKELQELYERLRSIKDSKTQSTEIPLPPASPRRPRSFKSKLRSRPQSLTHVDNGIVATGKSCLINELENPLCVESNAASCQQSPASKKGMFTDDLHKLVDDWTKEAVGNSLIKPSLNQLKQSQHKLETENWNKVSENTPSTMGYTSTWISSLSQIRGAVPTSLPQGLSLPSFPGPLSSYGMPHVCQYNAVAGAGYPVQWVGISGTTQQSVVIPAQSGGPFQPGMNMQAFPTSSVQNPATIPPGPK", "experiment": "Binding affinity to wild-type human partial length WNK3 (M1 to D434 residues) expressed in mammalian expression system assessed as residual binding level at 1 uM by Kinomescan method relative to control"}, "[21]": {"biological_target": "Tyrosine-protein kinase HCK (Homo sapiens, UniProt P08631)", "experiment": "Inhibition of HCK (unknown origin)"}}, "note": "pIC50: −log10 of the molar value."}
{"smiles": "C=CC(=O)Nc1ccccc1Nc1nc(Nc2ccc(N3CCN(C)CC3)cc2)ncc1C(=O)Nc1c(C)cccc1Cl", "values": [{"measurement": "Activity", "setting": "[1]", "value": 100, "unit": "%"}, {"measurement": "Activity", "setting": "[2]", "value": 100, "unit": "%"}, {"measurement": "Activity", "setting": "[3]", "value": 100, "unit": "%"}, {"measurement": "Activity", "setting": "[4]", "value": 72, "unit": "%"}, {"measurement": "Activity", "setting": "[5]", "value": 100, "unit": "%"}, {"measurement": "Activity", "setting": "[6]", "value": 100, "unit": "%"}, {"measurement": "Activity", "setting": "[7]", "value": 100, "unit": "%"}, {"measurement": "Activity", "setting": "[8]", "value": 98, "unit": "%"}, {"measurement": "Activity", "setting": "[9]", "value": 100, "unit": "%"}, {"measurement": "Activity", "setting": "[10]", "value": 100, "unit": "%"}, {"measurement": "Activity", "setting": "[11]", "value": 100, "unit": "%"}, {"measurement": "Activity", "setting": "[12]", "value": 100, "unit": "%"}, {"measurement": "Activity", "setting": "[13]", "value": 29, "unit": "%"}, {"measurement": "Activity", "setting": "[14]", "value": 100, "unit": "%"}, {"measurement": "Activity", "setting": "[15]", "value": 100, "unit": "%"}, {"measurement": "Activity", "setting": "[16]", "value": 95, "unit": "%"}, {"measurement": "Activity", "setting": "[17]", "value": 100, "unit": "%"}, {"measurement": "Activity", "setting": "[18]", "value": 100, "unit": "%"}, {"measurement": "Activity", "setting": "[19]", "value": 64, "unit": "%"}, {"measurement": "Activity", "setting": "[20]", "value": 100, "unit": "%"}, {"measurement": "pIC50", "setting": "[21]", "value": 8.52}]}
